# Measurements collected from several papers.
# Compare with care: the assays were run in different laboratories.
# Target: Serine/threonine-protein kinase DCLK3 (DCLK3, Homo sapiens, UniProt Q9C098)
# Sequence (Q9C098 1-648, as in one of the studies): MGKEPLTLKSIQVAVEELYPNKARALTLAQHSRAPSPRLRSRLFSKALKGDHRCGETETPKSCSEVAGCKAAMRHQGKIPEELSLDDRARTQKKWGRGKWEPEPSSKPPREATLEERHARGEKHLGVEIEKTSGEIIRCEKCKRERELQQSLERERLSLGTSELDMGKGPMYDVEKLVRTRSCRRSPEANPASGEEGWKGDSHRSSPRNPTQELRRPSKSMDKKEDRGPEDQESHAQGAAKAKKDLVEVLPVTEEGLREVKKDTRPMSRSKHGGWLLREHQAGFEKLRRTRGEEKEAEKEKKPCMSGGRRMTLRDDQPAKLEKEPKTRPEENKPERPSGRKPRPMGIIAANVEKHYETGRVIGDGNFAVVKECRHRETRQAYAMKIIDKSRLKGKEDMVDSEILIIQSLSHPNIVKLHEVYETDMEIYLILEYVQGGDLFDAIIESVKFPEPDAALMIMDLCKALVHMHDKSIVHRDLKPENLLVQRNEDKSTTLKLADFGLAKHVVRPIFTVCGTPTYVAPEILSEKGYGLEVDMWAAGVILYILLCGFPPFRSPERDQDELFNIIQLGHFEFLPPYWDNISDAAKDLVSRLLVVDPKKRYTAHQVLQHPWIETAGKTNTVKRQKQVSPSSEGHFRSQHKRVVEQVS
SMILES,test,setting,remaining binding
Cn1cc(Cl)c2c(Oc3c(F)cc(Nc4cc(Cl)nc(N)n4)cc3F)ccnc21,"cell-free assay, competition with immobilised ligand",0.1 µM,89%
CC1CCCN1c1nccc(-c2cnn3ncccc23)n1 (stereo not drawn),binding,1 µM,100%
COc1cnc(Nc2cccc(S(N)(=O)=O)c2)nc1N1CCN(c2ccccc2)CC1,"binding, competition with immobilised ligand",1 µM,71%
O=C(c1ccc(Nc2ncc(Cl)c(-c3ccc(Cl)s3)n2)cc1)N1CCC(N2CCCC2)CC1,"binding, competition with immobilised ligand",1 µM,14%
N[C@@H]1CCN(c2nccc(-c3cnn4ncccc34)n2)C1,binding,1 µM,100%
O=C(Nc1c[nH]nc1C(=O)NC1CCNCC1)c1cc(F)cc(F)c1,"binding, competition with immobilised ligand",1 µM,93%
CN(C)c1ncc(F)c(-c2cnn3ncccc23)n1,binding,1 µM,100%
O=C(NCCCN1CCOCC1)c1ccc(Nc2nccc(-c3cc4ccccc4s3)n2)cc1,"binding, competition with immobilised ligand",1 µM,0.4%
N#CC1(c2ccccn2)CCN(Cc2cc(C(=O)N3CCCC3)c(=O)n3ccccc23)CC1,"cell-free assay, competition with immobilised ligand",1 µM,100%
C[C@@H]1CCN(c2nccc(-c3cnn4ncccc34)n2)C1,binding,1 µM,100%
CN([C@@H]1CCc2c(CC(=O)O)c3ccccc3n2C1)S(=O)(=O)c1ccc(F)cc1,"cell-free assay, competition with immobilised ligand",1 µM,99%
COc1cnc(Nc2cccc(S(N)(=O)=O)c2)nc1N1CCN(c2ccccc2)C(=O)C1,"binding, competition with immobilised ligand",1 µM,100%
C[C@H](c1cccc(C#N)c1)n1cc(Cl)cc(C(N)=O)c1=N,"cell-free assay, competition with immobilised ligand",1 µM,99%
c1cncc(-c2cccc(Nc3nccc(NC4CCCCC4)n3)c2)c1,"binding, competition with immobilised ligand",10 µM,80%
c1cnn2ncc(-c3ccnc(N4CCC45COC5)n3)c2c1,binding,1 µM,100%
CC1=C(C#N)[C@@H](c2ccc3[nH]nc(C)c3c2)C(C#N)=C(c2ccc(Cl)cc2)N1,"cell-free assay, competition with immobilised ligand",1 µM,71.3%
CN(CCCC(F)(F)F)c1nccc(-c2cnn3ncccc23)n1,binding,1 µM,85%
O=C(NCCCN1CCOCC1)c1ccc(Nc2ncc(Cl)c(-c3ccc(Cl)s3)n2)cc1,"binding, competition with immobilised ligand",1 µM,1.9%
COc1ncc2cc3ccccc3nc2c1C#N,"cell-free assay, competition with immobilised ligand",5 µM,100%
CNC(=O)c1ccc(Nc2ncc(C(F)(F)F)c(NCc3nccnc3N(C)S(C)(=O)=O)n2)cc1,"cell-free assay, competition with immobilised ligand",0.1 µM,67%
CCN1CCN(Cc2ccc(C(=O)Nc3ccc(C)c(Oc4ccc5c(c4)CC(=O)N5)c3)cc2C(F)(F)F)CC1,"binding, competition with immobilised ligand",1 µM,100%
